Residues, ends and D or L forms follow the SMILES beside them. *: point of attachment. AMC = Cc1cc(=O)oc2cc(N*)ccc12; Cbz = O=C(OCc1ccccc1)*
What was measured:
[1] = target: cathepsin B activity in human neuroblastoma cell lysate (Homo sapiens, UniProt P07858); test: Cathepsin B activity in neuroblastoma cell homogenate in presence of inhibitors; format: biochemical; conditions: 1 μM inhibitor; SHSY5Y homogenate; Z-Arg-Arg-AMC substrate; pH 5.5
Summary of the method: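 SHSY5Y cells were grown in 50% MEMalpha/50% F12-K with 10% heat-inactivated FBS at 37 °C under 5% CO2. They were collected in 0.32 M sucrose and freeze-thawed to give homogenate. CA-074-sensitive activity was taken as cathepsin B. Protein was measured by DC assay. Output is nmol AMC/μg/min, mean ± SD, Student's t-test.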

cathepsin B [2] = target: T1, cathepsin B (Homo sapiens, UniProt P07858); test: pH profile of cathepsin B activity with peptide-AMC substrates; format: biochemical; conditions: substrate 60 μM, pH 2 to 9
Summary of the method: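 Activated cathepsin B (0.04 ng/μL) was run with 60 μM of each peptide-AMC substrate. Buffers were 50 mM citrate phosphate at pH 2.2–7.4 in 0.4-unit steps plus pH 7.2, and 50 mM Tris-HCl at pH 7.4–9.0. Assays ran at 25 °C with ex360/em460. Activity was taken as RFU/sec, the highest slope over 10 consecutive readings. Results are mean ± SEM, n=3.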

Cathepsin L [3] = target: T2, Cathepsin L (Homo sapiens, UniProt P07711); test: Specificity of peptide-AMC substrates: cleavage by cathepsin L; format: biochemical
T2 sequence (P07711 114-333): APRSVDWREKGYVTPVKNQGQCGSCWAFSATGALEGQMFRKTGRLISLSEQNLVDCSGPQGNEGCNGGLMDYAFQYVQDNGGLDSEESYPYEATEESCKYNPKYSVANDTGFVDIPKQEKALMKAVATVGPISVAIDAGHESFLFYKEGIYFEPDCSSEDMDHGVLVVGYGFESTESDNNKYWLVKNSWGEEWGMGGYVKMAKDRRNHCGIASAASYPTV

Cathepsin V [4] = target: T3, Cathepsin V (Homo sapiens, UniProt O60911); test: Specificity of peptide-AMC substrates: cleavage by cathepsin V; format: biochemical
T3 sequence (O60911 114-334): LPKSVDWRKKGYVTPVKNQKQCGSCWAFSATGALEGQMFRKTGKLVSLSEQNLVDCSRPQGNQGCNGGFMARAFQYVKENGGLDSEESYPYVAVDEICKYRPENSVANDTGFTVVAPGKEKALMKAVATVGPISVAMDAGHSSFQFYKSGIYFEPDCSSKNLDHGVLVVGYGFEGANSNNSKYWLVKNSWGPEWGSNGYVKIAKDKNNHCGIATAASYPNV

Cathepsin K = target: T4, Cathepsin K (Homo sapiens, UniProt P43235); test: Specificity of inhibitors: cathepsin K activity with Z-Phe-Arg-AMC; format: biochemical; conditions: for % inhibition: pH 4.6, at 16 μM (16,000 nM) inhibitor
T4 sequence (P43235 115-329): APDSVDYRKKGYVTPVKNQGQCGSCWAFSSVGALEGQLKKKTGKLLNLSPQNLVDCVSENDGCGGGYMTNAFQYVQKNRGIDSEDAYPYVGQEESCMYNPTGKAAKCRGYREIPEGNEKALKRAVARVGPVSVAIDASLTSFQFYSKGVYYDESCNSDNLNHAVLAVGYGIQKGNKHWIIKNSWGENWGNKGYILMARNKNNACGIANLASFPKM

cathepsin B [5] = target: T1, cathepsin B; test: Cathepsin B inhibition, fluorogenic assay with Z-Phe-Arg-AMC substrate; format: biochemical; conditions: for reduction of cathepsin B activity with Z-Phe-Arg-AMC as substrate: 64 nM inhibitor; for Ki: irreversible inhibitor KI, mean ± SD
Cathepsin S = Cathepsin S (Homo sapiens, UniProt P25774); test: Specificity of inhibitors: cathepsin S activity with Z-Phe-Arg-AMC; format: biochemical; conditions: for IC50 / % inhibition: Cathepsin S; for IC50: without pre-incubation; for % inhibition: at 16 μM (16,000 nM) inhibitor
Sequence of Cathepsin S (P25774 115-331): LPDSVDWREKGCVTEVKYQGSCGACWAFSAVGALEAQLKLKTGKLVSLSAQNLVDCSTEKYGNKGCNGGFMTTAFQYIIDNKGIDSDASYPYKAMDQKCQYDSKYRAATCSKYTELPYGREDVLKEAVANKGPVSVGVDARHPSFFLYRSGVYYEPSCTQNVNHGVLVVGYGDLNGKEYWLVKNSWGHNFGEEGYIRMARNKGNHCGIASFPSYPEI

Cathepsin V [6] = target: T3, Cathepsin V; test: Specificity of inhibitors: cathepsin V activity with Z-Phe-Arg-AMC; format: biochemical; conditions: for IC50: without pre-incubation
Cathepsin L [7] = target: T2, Cathepsin L; test: Specificity of inhibitors: cathepsin L activity with Z-Phe-Arg-AMC; format: biochemical; conditions: for IC50: pH 4.6, without pre-incubation
Cathepsin H = Cathepsin H (Homo sapiens, UniProt P09668); test: Specificity of inhibitors: cathepsin H activity with Arg-AMC; format: biochemical
Sequence of Cathepsin H (P09668 116-335 limits assumed, other chains not shown): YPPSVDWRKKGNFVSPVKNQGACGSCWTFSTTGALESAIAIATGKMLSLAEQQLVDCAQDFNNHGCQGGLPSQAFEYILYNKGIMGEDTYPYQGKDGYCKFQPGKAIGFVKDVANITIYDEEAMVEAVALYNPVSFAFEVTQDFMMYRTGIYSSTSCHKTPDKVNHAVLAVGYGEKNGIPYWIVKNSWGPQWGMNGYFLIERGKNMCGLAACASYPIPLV

[8] = target: intracellular cathepsin B in SHSY5Y human neuroblastoma cells (Homo sapiens, UniProt P07858); format: cell-based; conditions: 50 μM, 6 hrs
Summary of the method: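 Intact SHSY5Y cells were treated with test compound for 6 h at 37 °C. They were washed 3× in PBS, homogenised in 0.32 M sucrose and freeze-thawed. Cathepsin B activity was taken as the CA-074-sensitive fraction, normalised to DC-assay protein. Output is nmol AMC/μg/min, mean + SD, n=6, t-test.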

Cathepsin X = Cathepsin X (Homo sapiens, UniProt Q9UBR2); format: biochemical; conditions: pH 4.6, without pre-incubation
Sequence of Cathepsin X (Q9UBR2 62-303): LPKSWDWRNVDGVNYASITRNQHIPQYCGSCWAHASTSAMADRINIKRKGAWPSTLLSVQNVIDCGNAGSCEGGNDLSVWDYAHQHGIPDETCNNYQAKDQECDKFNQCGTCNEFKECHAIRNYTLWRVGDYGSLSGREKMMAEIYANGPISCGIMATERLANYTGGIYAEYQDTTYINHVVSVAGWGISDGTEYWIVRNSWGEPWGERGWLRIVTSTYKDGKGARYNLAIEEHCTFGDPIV

Cathepsin C = Cathepsin C (Homo sapiens, UniProt P53634); test: Specificity of inhibitors: cathepsin C activity with Gly-Arg-AMC; format: biochemical; conditions: for IC50: Cathepsin C, without pre-incubation
Sequence of Cathepsin C (P53634 25-134 limits assumed): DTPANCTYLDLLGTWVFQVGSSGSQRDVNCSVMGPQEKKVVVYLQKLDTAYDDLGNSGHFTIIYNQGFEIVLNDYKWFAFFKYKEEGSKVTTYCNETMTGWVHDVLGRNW
Sequence of Cathepsin C (P53634 231-394 limits assumed): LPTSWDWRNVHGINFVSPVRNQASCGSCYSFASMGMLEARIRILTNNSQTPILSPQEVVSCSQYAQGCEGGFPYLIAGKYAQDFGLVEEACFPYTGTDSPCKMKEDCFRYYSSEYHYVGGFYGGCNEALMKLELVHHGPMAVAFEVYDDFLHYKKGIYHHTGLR
Sequence of Cathepsin C (P53634 395-463 limits assumed): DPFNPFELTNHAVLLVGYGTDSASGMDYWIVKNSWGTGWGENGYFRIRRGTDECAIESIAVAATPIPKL

[9] = cathepsin B, pH 4.6, without preincubation, Z-Phe-Arg-AMC 40 μM
[10] = cathepsin B, pH 7.2, without preincubation, Z-Phe-Arg-AMC 40 μM
[11] = pH not stated in the sentence for Z-Glu-Lys-AMC, pH 4.6 for Z-Phe-Arg-AMC

| pH of maximal (optimal) hydrolysis by cathepsin B (cathepsin B [2]) [pH] | % inhibition (Cathepsin K) | IC50 (Cathepsin K; pH 4.6, without pre-incubation) [µM] | IC50 (Cathepsin K; pH 7.2, without pre-incubation) [µM] | kinact/KI (cathepsin B [5]; cathepsin B, pH 4.6) [M⁻¹ s⁻¹] | Ki (cathepsin B [5]; cathepsin B, pH 4.6) [µM] | IC50 (cathepsin B [5]; [9]) [µM] | kinact/KI (cathepsin B [5]; cathepsin B, pH 7.2) [M⁻¹ s⁻¹] | Ki (cathepsin B [5]; cathepsin B, pH 7.2) [µM] | IC50 (cathepsin B [5]; [10]) [µM] | IC50 (Cathepsin S; pH 4.6) [µM] | IC50 (Cathepsin S; pH 7.2) [µM] | IC50 (Cathepsin V [6]; Cathepsin V, pH 7.2) [µM] | IC50 (Cathepsin L [7]) [µM] | IC50 (Cathepsin H; pH 4.6, without pre-incubation) [µM] | IC50 (Cathepsin H; pH 7.2, without pre-incubation) [µM] | IC50 (Cathepsin X) [µM] | IC50 (Cathepsin C; pH 4.6) [µM] | IC50 (Cathepsin C; pH 7.2) [µM] | Structure (SMILES) | inhibition of proteolytic (cathepsin B) activity in cell lysate [1] | other results |
| --- | --- | --- | --- | --- | --- | --- | --- | --- | --- | --- | --- | --- | --- | --- | --- | --- | --- | --- | --- | --- | --- |
| – | – | – | – | – | – | – | – | – | – | – | – | – | – | – | – | – | – | – | CCCNC(=O)[C@H]1O[C@@H]1C(=O)N[C@H](C(=O)N1CCC[C@H]1C(=O)O)[C@@H](C)CC [CA-074, reference compound] | completely inhibited | – |
| 7.8 | – | – | – | – | – | – | – | – | – | – | – | – | – | – | – | – | – | – | Cc1cc(=O)oc2cc(NC(=O)[C@H](CCCCN)NC(=O)[C@H](CCCNC(=N)N)NC(=O)OCc3ccccc3)ccc12 [Z-Arg-Lys-AMC] (Cbz-Arg-Lys-{AMC}) | – | substrate activity for cathepsin L (Cathepsin L [3]; pH 7.2): no activity; substrate activity for cathepsin V (Cathepsin V [4]; pH 7.2): no activity |
| – | no inhibition | > 16 | > 16 | 1800 | 15 | 1.5 | 110000 | 0.13 ± 0.05 | 0.02 ± 0.0083 | > 16 | 2.2 | 0.44 | > 16 | > 16 | > 16 | > 16 | > 16 | 0.85 | Cc1cccc(C)c1C(=O)OCC(=O)[C@H](CCCCN)NC(=O)[C@H](CCCN=C(N)N)NC(=O)OCc1ccccc1 [Z-Arg-Lys-AOMK] | completely inhibited | reduction of cathepsin B activity with Z-Phe-Arg-AMC as substrate (cathepsin B [5]; pH 4.6): 5%; reduction of cathepsin B activity with Z-Phe-Arg-AMC as substrate (cathepsin B [5]; pH 7.2): 93%; IC50 (cathepsin B [5]; cathepsin B, pH 6.8): 0.022 µM; fold greater potency at pH 7.2 compared to pH 4.6 (KI values) (cathepsin B [5]; cathepsin B, ratio of KI at pH 4.6 and pH 7.2): 115 fold; fold more potent for cathepsin B than cathepsin S (IC50) (Cathepsin S; pH 7.2): 110 fold; fold more potent for cathepsin B than cathepsin V (IC50) (Cathepsin V [6]; pH 7.2): 22 fold; inhibition at 16 μM (Cathepsin H; pH 4.6, at 16 μM inhibitor): no inhibition; cell permeability [8]: cell permeable; fold more potent for cathepsin B than cathepsin C (IC50) (Cathepsin C; pH 7.2): 43 fold |
| 4.6 | – | – | – | – | – | – | – | – | – | – | – | – | – | – | – | – | – | – | Cc1cc(=O)oc2cc(NC(=O)[C@H](CCCCN)NC(=O)[C@H](CCC(=O)O)NC(=O)OCc3ccccc3)ccc12 [Z-Glu-Lys-AMC] (Cbz-Glu-Lys-{AMC}) | – | substrate activity for cathepsin L (Cathepsin L [3]; [11]): no activity; substrate activity for cathepsin V (Cathepsin V [4]; [11]): no activity |
| – | 10% | > 16 | > 16 | 2000 | 7.9 | 1.1 | 8200 | 2.3 | 0.32 ± 0.045 | > 16 | > 16 | > 16 | > 16 | > 16 | > 16 | > 16 | 8.6 | 12 | Cc1cccc(C)c1C(=O)OCC(=O)C(CCCCN)NC(=O)C(CCC(=O)O)NC(=O)OCc1ccccc1 (stereo not drawn) [Z-Glu-Lys-AOMK] | – | % inhibition (Cathepsin S; pH 4.6): 26%; % inhibition (Cathepsin S; pH 7.2): 30%; IC50 (Cathepsin V [6]; Cathepsin V, pH 4.6): 1.9 µM; % inhibition (Cathepsin V [6]; Cathepsin V, pH 7.2, at 16 μM (16,000 nM) inhibitor): 10%; % inhibition (Cathepsin L [7]; pH 4.6, at 16 μM (16,000 nM) inhibitor): 23%; fold more potent for cathepsin B than cathepsin C (IC50) (Cathepsin C; pH 7.2): 38 fold |
| – | – | – | – | – | – | – | – | – | – | – | – | – | – | – | – | – | – | – | Cc1cc(=O)oc2cc(NC(=O)C(CCCN=C(N)N)NC(=O)C(Cc3ccccc3)NC(=O)OCc3ccccc3)ccc12 (stereo not drawn) [Z-Phe-Arg-AMC, reference compound] (Cbz-Phe-Arg-{AMC}; configuration not given here) | – | substrate activity for cathepsin L (Cathepsin L [3]; [11]): cleaved; substrate activity for cathepsin V (Cathepsin V [4]; [11]): cleaved |

Reference: PMC9104225 (ACS chemical biology, 2021)
